Test results: ChEMBL document CHEMBL1130035, “Aroyl(aminoacyl)pyrroles, a new class of anticonvulsant agents” (J Med Chem, 1997)
The source made the active and inactive calls. No cut-off for these calls is given here.

What was measured:
[1] = (§1) Minimal motor impairment was measured in mouse by rotating rod test upon intraperitoneal administration; format: toxicity; settings: in vivo, ip
Procedure, shortened: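 Mouse rotorod (rotating rod) test for minimal motor impairment after ip dosing, run alongside the MES and scMET screens. Reported as TD50 (mg/kg) ip with 95% confidence limits.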

Mus musculus [2] = test: Anticonvulsant activity in mouse maximal electroshock seizure test following i.p. administration.; format: functional; settings: ip
Procedure, shortened: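 Test agent given ip as a suspension at 30, 100 and 300 mg/kg to one to four mice, observed at 30 min and, in a separate test, at 4 h. Quantified values are ED50 (mg/kg) with 95% confidence limits.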

[3] = (§2) Ratio of TD50/ED50; TI indicates Therapeutic index; settings: read-out: TI
Procedure, shortened: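 Protective index calculated as TD50 (rotorod, ip) divided by MES ED50 (ip), both in mg/kg.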

Rattus norvegicus [4] = test: Compound was tested for anticonvulsant activity by maximal electroshock seizure(MES) test in rat upon intraperitoneal administration; format: functional; settings: ip
[5] = Minimal motor impairment was measured in rat by overt evidence of ataxia upon intraperitoneal administration; settings: in vivo, ip
Mus musculus [6] = test: Effective dose was determined by Maximum Electroshock Seizure test after intraperitoneal dose in mouse; settings: ip
[7] = Ratio of TD50/ED50.; format: ADME; settings: read-out: TI
Procedure, shortened: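 Maximal electroshock seizure ED50 was determined with ip dosing and reported in mg/kg with 95% confidence limits. TD50 was determined ip by the rotating rod test for minimal motor impairment, and in some cases by overt ataxia. Protective index = TD50/ED50.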

[8] = Toxic dose was measured in mouse by rotating rod test; settings: in vivo
[9] = Toxic dose was measured in rat by rotating rod test.; settings: in vivo
Rattus norvegicus [10] = test: Minimal motor impairment was measured in rat by rotating rod test upon intraperitoneal administration; settings: ip
Mus musculus [11] = test: Ability to block seizures induced by bicuculline after intraperitoneal administration.; format: functional; settings: ip
Mus musculus [12] = test: Ability to block seizures induced by bicuculline after intraperitoneal administration; NA indicates not active; format: functional, organism-based
Mus musculus [13] = test: as §1; settings: ip
[14] = as §2

| Structure (SMILES) | TD50 [1] | ED50 (Mus musculus [2]) | selectivity ratio [3] | ED50 (Rattus norvegicus [4]) | TD50 [5] | also measured |
| --- | --- | --- | --- | --- | --- | --- |
| Cn1cc(C(=O)c2ccc(Cl)cc2)cc1C(=O)CN1CCCCC1 | 141 mg/kg | 59.7 mg/kg | 2.36 |  |  |  |
| Cc1c(C(=O)CN2CCCC2)c(C)n(C)c1C(=O)c1ccc(Cl)cc1 | 54.8 mg/kg | 15.2 mg/kg | 3.6 | 16.2 mg/kg | 203 mg/kg |  |
| O=C1NC(=O)C(c2ccccc2)(c2ccccc2)N1 [PHENYTOIN] |  |  |  |  |  | ED50 (Mus musculus [6]): 6.48 mg/kg; selectivity ratio [7]: 6.6; TD50 [8]: 42.8 mg/kg; TD50 [9]: > 500 mg/kg |
| CCN(CC)CC(=O)c1cc(C(=O)c2ccc(Cl)cc2)n(C)c1.Cl | 40.5 mg/kg |  | 2.81 | 19.3 mg/kg | > 500 mg/kg |  |
| Cn1cc(C(=O)CN2CCCC2)cc1C(=O)c1ccc(Cl)cc1 | 240 mg/kg | 49.1 mg/kg | 4.89 | 17.9 mg/kg | > 500 mg/kg |  |
| CCN(CC)CC(=O)c1c(C)c(C(=O)c2ccc(Cl)cc2Cl)n(C)c1C | 50.6 mg/kg | 14.9 mg/kg | 3.38 | 19.4 mg/kg | > 500 mg/kg |  |
| Cc1c(C(=O)CN2CCCC2)c(C)n(C)c1C(=O)c1ccc(Cl)cc1Cl.Cl | 23.8 mg/kg | 10.3 mg/kg | 2.3 | 19 mg/kg | > 200 mg/kg |  |
| O=C(CN1CCOCC1)c1c[nH]c(C(=O)c2ccc(Cl)cc2)c1 | 84.1 mg/kg | 86.2 mg/kg | 0.98 | 41 mg/kg | 88 mg/kg |  |
| CCCC(CCC)C(=O)O [VALPROIC ACID] |  |  |  |  |  | TD50 (Rattus norvegicus [10]): 859 mg/kg |
| Cl.Cn1cc(C(=O)CN2CCCCCC2)cc1C(=O)c1ccc(Cl)cc1 | 46.1 mg/kg | 27.5 mg/kg | 1.67 | 22 mg/kg | > 500 mg/kg |  |
| Cn1cc(C(=O)CN2CCCC2)cc1C(=O)c1cccc(Cl)c1.[O-][Cl+3]([O-])([O-])O | 55.6 mg/kg | 16.5 mg/kg | 3.38 |  |  |  |
| Cl.Cn1cc(C(=O)CNC23C[C@H]4C[C@@H](C2)C[C@@H](C3)C4)cc1C(=O)c1ccccc1Cl | > 250 mg/kg | 159 mg/kg | > 1.57 |  |  |  |
| Cc1c(C(=O)CN2CCCCC2)c(C)n(C)c1C(=O)c1ccc(Cl)cc1 | 113 mg/kg | 23.9 mg/kg | 4.73 | 28.1 mg/kg | > 500 mg/kg | ED50 (Mus musculus [11]): 25.2 mg/kg |
| CCN(CC)CC(=O)c1c(C)c(C(=O)c2ccc(Cl)cc2)n(C)c1C | 37.7 mg/kg | 10.3 mg/kg | 3.65 | 15.5 mg/kg | > 250 mg/kg |  |
| CCN(CC)CC(=O)c1cc(C(=O)c2ccc(OC)cc2)n(C)c1.Cl | 45.1 mg/kg | 33 mg/kg | 1.37 |  |  |  |
| Cc1c(C(=O)CN2CCOCC2)c(C)n(C)c1C(=O)c1ccc(Cl)cc1 | 233 mg/kg | 87.6 mg/kg | 2.66 |  |  |  |
| Cn1cc(C(=O)CN2CCCCC2)cc1C(=O)c1ccc(Cl)cc1 | 74.2 mg/kg | 24.4 mg/kg | 3.05 | 8.4 mg/kg | 342 mg/kg |  |
| NC(=O)N1c2ccccc2C=Cc2ccccc21 [CARBAMAZEPINE] |  | 9.9 mg/kg |  | 36 mg/kg |  | ED50 (Mus musculus [12]): inactive; TD50 (Mus musculus [13]): 47.8 mg/kg; selectivity ratio [14]: 4.93 |
| Cl.Cn1cc(C(=O)CN2CCOCC2)cc1C(=O)c1cccc(Cl)c1 | 110 mg/kg | 37.4 mg/kg | 2.96 | 72 mg/kg | > 500 mg/kg |  |
